Source: PubChem BioAssay (several laboratories)
Sampled rows, rich in hits. Any-hit rate of the full collection: about 3%.
MIN6 prolif: inducers of MIN6 beta-cell proliferation, primary screen, ATP luminescence, uHTS. MIN6 cells proliferation, ATPlite luminescence, 48 h; cells starved in 0.2% serum; 100% = growth in 10% serum. actives 0.29% (n = 330,000). proliferation, % at 10 µM;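 active means compounds whose signal lies at least 3.5 SD above the mean of all wells on their plate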;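 further: 0% = DMSO-treated cells in low-serum medium and 100% = 10% serum control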
iPSC survival up: enhancers of single-cell hiPSC survival, primary screen, ATPlite luminescence; 100% = ROCK inhibitor wells, 0% = DMSO; survival enhancement, % at 20 µM; actives 0.044% (n = 360,000); AID 602274, 2012; in the data active means survival enhancement above about 18%;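 further: cells exposed to compounds for 16 hours before the ATP read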
MPTP block: mitochondrial permeability transition pore inhibitors, primary screen, biochemical, isolated mouse mitochondria, absorbance; inhibition, % at 10 µM; Ca2+ swelling absorbance, 30 min; AID 602449, 2012; actives 1.4% (n = 360,000);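 active means inhibition of 50% or more, scaled per plate between neutral and stimulator controls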;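 further: 0% = DMSO wells given calcium and 100% = 1 mM EGTA wells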
UBC13 inh: UBC13 polyubiquitin chain formation inhibitors, primary screen, biochemical, TR-FRET, uHTS. Ubiquitin-conjugating enzyme E2 N (Homo sapiens), P61088. AID 485273, 2010. inhibition, % at 20 µM. actives 0.47% (n = 330,000); in the data active means inhibition above about 45%, passing the limit was not always enough; inconclusive means no clear call, values can overlap the other calls
Target sequence (P61088 whole entry, looked up): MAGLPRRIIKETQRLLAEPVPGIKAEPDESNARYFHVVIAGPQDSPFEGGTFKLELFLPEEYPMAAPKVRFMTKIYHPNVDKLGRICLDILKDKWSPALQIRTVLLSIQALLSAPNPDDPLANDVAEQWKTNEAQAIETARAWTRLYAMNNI
Exocytosis inh: LAMP-1 surface exposure blockers, TALL-104 cells – cell-based, flow cytometry, MLPCN library, primary screen; TALL-104 LAMP-1 surface exposure; cells stimulated with thapsigargin and PMA; actives 0.66% (n = 360,000); inhibition, % at 10 µM; AID 651702, 2012;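 active means inhibition above about 55%, limit read from the data; inconclusive means no clear call, values can overlap the other calls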
Apaf1 inhib: inhibitors of human Apaf-1 apoptosome, primary screen, biochemical, DEVD-Rh110 fluorescence, uHTS; Apoptotic protease-activating factor 1 (Homo sapiens), O14727; reconstituted apoptosome caspase-3 activity; inhibition, % at 20 µM; actives 0.71% (n = 330,000); AID 489030, 2010; active means inhibition of at least 40% at 20 µM;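 further: plate controls were DMSO wells for no effect and DEVD-CHO caspase inhibitor wells for full effect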
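Assay system – apoptosome proteins · Medium – Hepes buffer, pH 7.5 · Also added – cytochrome c with DEVD-Rh110 · Timing – 30 min compound preincubation, 50 min activation, room temperature · Detection – Rh110 fluorescence, excitation 480 nm, emission 540 nm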
Apaf-1 inh conf2: Apaf-1 inhibitors, single-dose retest, confirmation, biochemical, fluorescence, DEVD-Rh110, 20 µM; shares compounds with Apaf1 inhib; reconstituted apoptosome, caspase-3 DEVD-Rh110 fluorescence; inhibition, % at 20 µM; actives 25% (n = 1,800);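 active means mean inhibition of at least 40% at 20 µM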;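 further: plate controls were DMSO wells for no effect and DEVD-CHO caspase inhibitor control wells for full effect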
Rh110 interf inh: Rh110 fluorescence interference by putative Apaf-1 inhibitors, confirmation, artefact control for Apaf-1 inhibitor project, biochemical, 20 µM; quenched caspase reaction; AID 504615, 2011; activation (fluorescence interference), % at 20 µM; 1,800 tested, under 10 active; shares compounds with Apaf1 inhib;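 active means signal rise of 40% or more at 20 µM, treated as a fluorescence artifact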
Fluor interf inh: fluorescence interference of Apaf-1 inhibitor hits, dose response, artefact control for Apaf-1 inhibitor project | AID 588538, 2011 | shares compounds with Apaf1 inhib | IC50, µM | fluorescence interference counterscreen, Apaf-1 assay format | 460 tested, under 10 active; call rule not given here
The depositor's hits bear a star; u = inconclusive; x = no result shown.

SMILES | MIN6 prolif | iPSC survival up | MPTP block | UBC13 inh | Exocytosis inh | Apaf1 inhib | Apaf-1 inh conf2 | Rh110 interf inh | others
COc1ccc(NC2=C(NCCO)C(=O)c3ccccc3C2=O)cc1 | 0.0 | 3.9 | 2.6 | -41.0 | 22.5 | 69.6* | 44.8* | 6.0 | Fluor interf inh=>100
Cc1nn(CC(=O)NCCCN2CCC(N3CCCCC3)CC2)c(=O)c2cc(-c3ccccc3)nn12 | -3.9 | -0.6 | -0.9 | 21.2 | -5.5 | 21.4 | x | x
C=CC[C@@H](Cc1ccc(F)cc1)C(=O)OC[C@H]1CCCN1C(=O)[C@@H](CC=C)CC(=O)N[C@H](CO)Cc1ccccc1 | -6.1 | -1.6 | 2.0 | 5.7 | 55.1 | 40.9* | 18.8 | 7.5
Cc1c(NC(=O)c2ccc(NC(=O)C3CC3)cc2)cccc1C(=O)O | 3.8 | 0.1 | 0.5 | 3.8 | 0.5 | 5.4 | x | x
Cc1ccc(C2(c3ccccc3)NC(=O)N(CC(=O)NC3(C#N)CCCC3)C2=O)cc1C (configuration not stated) | -5.5 | 1.2 | -0.8 | -15.1 | 5.7 | -1.4 | x | x
O=C(NNC(=O)c1ccccc1O)c1ccc(S(=O)(=O)Nc2ccccc2)cc1 | -3.4 | 1.0 | -0.5 | 11.0 | 15.3 | -3.3 | x | x
Cc1ccc(Nc2nc(C(=O)N3CCC(C(=O)N4CCN(C)CC4)CC3)cs2)cc1 | 6.4 | -0.7 | -0.5 | 6.2 | 1.2 | -0.9 | x | x
Cc1cc(C)c(C#N)c(SCC(=O)Nc2nonc2N)n1 | 0.0 | -0.3 | 0.7 | 5.0 | 1.0 | 63.6* | 11.6 | 13.5
COc1ccc(-n2c(C)cc(/C=N/Nc3nnc(C)n3N)c2C)cc1 | -0.1 | 3.1 | 2.3 | -6.6 | -0.1 | 52.6* | 1.2 | 0.4
Cc1cccc(C)c1NC(=O)C1c2ccccc2OCC(=O)N1Cc1cccnc1 (configuration not stated) | x | 0.1 | -0.3 | x | -6.4 | x | x | x
CCCCCCn1cc(CN2CC(N3CCN(C4CCN(C)CC4)CC3)CS2(=O)=O)nn1 (configuration not stated) | x | -0.2 | -0.1 | x | -1.1 | x | x | x
COc1ccc(CCNC(=O)COc2cccc(-n3cnnn3)c2)cc1 | -0.3 | -0.4 | -1.1 | 1.5 | 4.4 | -8.9 | x | x
CC(=O)Nc1ccc2c(c1)N(C(=O)CN(C)C)c1ccccc1CC2 | 1.3 | 0.4 | -0.1 | -10.7 | 0.3 | 42.6* | 21.9 | 6.0
COc1cc(OC)cc(C(=O)NNC(=O)c2cc(S(=O)(=O)N3CCOCC3)ccc2F)c1 | -3.5 | 0.1 | 0.2 | 7.9 | 0.0 | -13.4 | x | x
COc1ccc(CCNC(=O)CSCC(=O)Nc2cc(S(C)(=O)=O)ccc2Cl)cc1 | -2.3 | -0.4 | 0.2 | -3.3 | 2.0 | 7.2 | x | x
CN(C)CCN(C(=O)/C=C/c1cccs1)c1nc2ccc(Br)cc2s1 | -3.9 | -0.4 | 6.4 | 22.5 | 32.8 | 13.1 | x | x
CC(C)N(C(=O)[C@H]1C[C@H](CC(=O)NCCCN(C)C)C(=O)N2CCc3c([nH]c4cc(-c5ccco5)ccc34)[C@]12C)C(C)C | x | -3.9 | 4.6 | x | 4.5 | 51.7* | 3.5 | 1.5
O=C(O)c1ccc(NC2=C/C(=N/S(=O)(=O)c3ccccc3)c3ccccc3C2=O)cc1 | -5.2 | -0.9 | 12.1 | -149.1 | 58.5* | 96.0* | 97.5* | -1.4 | Fluor interf inh=>100
CC(C)(C)N1C(=O)Cc2c1nc(N)c1c(N)nc(N3CCCCC3CO)c(C#N)c21 (configuration not stated) | -3.6 | -2.2 | -2.5 | -51.2 | 18.6 | 98.7* | 21.1 | 2.7
Cc1ccc(-c2nn3c(C)nnc3c3ccccc23)cc1S(=O)(=O)NCc1ccco1 | -0.1 | -2.4 | 3.6 | 5.0 | 0.8 | 43.5* | 61.2* | 4.8 | Fluor interf inh=>100
O=C(Nc1cccc(C(F)(F)F)c1)c1ccc2nc(-c3ccco3)c(-c3ccco3)nc2c1 | -3.7 | 2.3 | 12.5 | 11.0 | -0.7 | 65.8* | 43.6* | 1.7 | Fluor interf inh=>100
COCCCn1c(=O)c2sccc2n2c(CCCC(=O)NCc3cccc(OC)c3)nnc12 | 0.1 | 0.2 | 0.2 | -2.0 | 0.9 | 0.2 | x | x
CC1CCCCN1C(=O)C1CCN(c2nc(-c3ccccc3)nc3c2CCC3)CC1 (configuration not stated) | -4.2 | -0.4 | 0.7 | 9.6 | 3.0 | 23.9 | x | x
COc1cc(C2C(C#N)=C(C)NC3=C2C(=O)c2ccccc23)cc(OC)c1OC (configuration not stated) | -2.3 | -5.2 | -0.4 | -2.2 | -1.4 | 54.3* | 28.0 | 10.8
Cc1cccc(NC2=C(NCCO)C(=O)c3ccccc3C2=O)c1 | 0.0 | 0.4 | 2.4 | -123.4 | 1.2 | 56.3* | 35.0 | 8.5
SMILES | MIN6 prolif | iPSC survival up | MPTP block | UBC13 inh | Exocytosis inh | Apaf1 inhib | Apaf-1 inh conf2 | Rh110 interf inh | others
CC1CCCCN1C(=O)CSc1nnc(-c2cccnc2)o1 (configuration not stated) | -3.0 | -0.3 | 0.2 | 3.8 | -12.2 | -4.3 | x | x
CCC(CO)Oc1cc(NCc2ccc(C)c(C)c2)c2ncn(C(C)C)c2c1 (configuration not stated) | -5.7 | 5.5 | -1.7 | 14.8 | -1.3 | 34.4 | x | x
COc1ccc(NC(=O)c2cnc(SCC(=O)NCCc3ccccc3)n(C)c2=O)cc1 | -3.6 | 0.8 | 0.1 | 40.7 | 12.0 | 4.3 | x | x
NC(=O)CCCn1c(C(=O)c2ccc(Cl)cc2)c2ccc(C(F)(F)F)cc2[n+]1[O-] | -1.3 | -0.5 | -1.4 | -2.8 | -4.3 | 9.6 | x | x
O=[N+]([O-])c1cc(Br)c(O)c(C=Nc2ccc(N3CCOCC3)cc2)c1 | -4.4 | 0.4 | 12.5 | -22.0 | 7.8 | 68.2* | 14.9 | 1.5
Cc1oc2c(c1C(=O)O)C(=O)c1ccccc1C2=O | -4.3 | -0.4 | 0.3 | -56.3 | -1.6 | 79.5* | 68.5* | -1.3 | Fluor interf inh=>100
CN(C)CCCNC(=O)C[C@H]1C[C@H](C(=O)N2CCCCC2)[C@@]2(CCc3ccccc3)c3[nH]c4ccc(Cl)cc4c3CCN2C1=O | x | -2.9 | -5.1 | x | 9.4 | 73.8* | 29.5 | 20.9
CC(NC(=O)C1CCN(C(=O)c2cccs2)CC1)c1ccc(S(N)(=O)=O)cc1 (configuration not stated) | -0.3 | 1.0 | 0.5 | 34.3 | -2.8 | 62.1* | 34.8 | 11.5
COC(CNC(=O)c1ccc2c3c(onc13)-c1ccccc1C2=O)OC | -4.0 | -0.9 | 7.0 | -229.1 | 25.6 | 72.7* | 56.8* | 9.8 | Fluor interf inh=>100
Cc1cc(C)c(S(=O)(=O)/N=C2\C=C(Nc3ccc(C(=O)O)cc3)C(=O)c3ccccc32)c(C)c1 | -3.7 | -0.6 | 10.1 | -133.9 | 7.8 | 88.7* | 91.6* | 18.0 | Fluor interf inh=>100
CCC(CO)Oc1cc(NCc2cc(C)cc(C)c2)c2ncn(C(C)C)c2c1 (configuration not stated) | -5.7 | -1.5 | -0.9 | 6.4 | -2.4 | 35.9 | x | x
Cc1cc(O)c(-c2cc(C(=O)Nc3cccnc3)[nH]n2)cc1C | -2.5 | -0.6 | 4.6 | 1.9 | -1.5 | -10.8 | x | x
